Hits are enriched below; roughly 2.3% of the tested compounds scored in any of these assays.
FLuc inhib CS – counter-screen for luciferase assay inhibitors: firefly luciferase inhibition. inhibition, % at 10 µM. AID 1006. P08659. ATPLite firefly luciferase biochemical luminescence, 10 min. hit rate 1.5% among 200,000;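 active = inhibition above about 50% when tested at 10 µM, limit read from the data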
Target sequence (P08659 whole entry, looked up): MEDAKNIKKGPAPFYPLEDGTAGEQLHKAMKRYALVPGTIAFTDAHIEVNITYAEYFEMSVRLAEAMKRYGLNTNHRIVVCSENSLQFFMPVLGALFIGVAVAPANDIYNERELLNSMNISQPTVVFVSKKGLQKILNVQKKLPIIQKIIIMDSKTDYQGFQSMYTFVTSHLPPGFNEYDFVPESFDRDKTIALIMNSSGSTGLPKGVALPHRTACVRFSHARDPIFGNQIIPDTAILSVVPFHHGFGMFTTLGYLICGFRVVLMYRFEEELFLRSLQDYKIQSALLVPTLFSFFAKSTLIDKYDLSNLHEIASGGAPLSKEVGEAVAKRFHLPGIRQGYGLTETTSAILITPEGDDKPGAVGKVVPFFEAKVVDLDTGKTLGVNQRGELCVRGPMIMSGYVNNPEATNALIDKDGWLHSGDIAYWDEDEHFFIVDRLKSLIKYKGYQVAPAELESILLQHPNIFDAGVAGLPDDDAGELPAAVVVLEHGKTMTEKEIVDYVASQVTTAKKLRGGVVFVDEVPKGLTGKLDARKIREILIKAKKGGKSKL
Diaph act CS – counter-screen for diaphorase-based assays: diaphorase activators and chemical reducers | AID 1229 | Diaphorase/resazurin coupled assay, resorufin fluorescence, 16 min; active compounds read high; 1 = vehicle wells, 0 = NADH-free wells | hit rate 0.005% among 190,000 | activation factor at 20 µM;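 active = diaphorase activity raised at least twofold by the compound at 20 µM; inactive = activation factor below 2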
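Assay system: bacterial diaphorase enzyme (C. kluyveri) / Input: enzyme 0.07 U/mL final / Medium: 50 mM HEPES pH 7.4 with 4.542 mM MgCl2, 0.005% Tween 20 / Doses: single compound dose of 20 µM, 1% DMSO final / Incubation: 16 min enzyme reaction, ambient temperature / Signal: fluorescence, excitation 544 nm and emission 590 nm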
Diaph inh CS – diaphorase inhibition or chemical oxidation counter-screen; diaphorase resazurin-to-resorufin fluorescence, NADH, 16 min; bacterial (C. kluyveri) enzyme, not human; inhibition, % at 20 µM; hit rate 0.69% among 190,000; AID 1217;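 active = primary screen inhibition at 20 µM above a set limit, cut at about 50% in these data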;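 note: plate controls were DMSO with full reaction for no effect and wells lacking NADH for full effect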
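Detection: fluorescence of resorufin formed from resazurin, Ex 544/Em 590 nm; test system: Clostridium kluyveri diaphorase enzyme; amount: 0.14 U/mL diaphorase, enzyme working solution; times: 16-min room-temperature incubation before reading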
G6PDH CS – L. mesenteroides G6PDH inhibition counter-screen | Purified L. mesenteroides G6PDH, diaphorase/resazurin coupled fluorescence, 45 min | inhibition, % at 5 µM | hit rate 0.12% among 200,000 | AID 1020; in the data active = inhibition above about 50%
FLuc act counter – affects firefly luciferase, flagging false hits in luciferase stimulation screens | 200,000 tested, under 10 active | activation factor at 10 µM | ATPlite luciferase biochemical, luminescence, 10 min; 0 = ATP-free wells, 1 = DMSO control | P08659;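 active = luciferase activation factor, scaled between plate controls, of at least 2 with compound at 10 µM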
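Material: Luciferase/luciferin reagent mix; Doses: test compounds dosed from 2 mM stocks in 100% DMSO; Schedule: 10 min incubation after luciferase reagent addition, room temperature; Measured by: luminescence from luciferase reaction; Read-out: luminescence gain marking luciferase activators.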
* hit, by the source's call.

SMILES	FLuc inhib CS	Diaph act CS	Diaph inh CS	G6PDH CS	FLuc act counter
O=C(C(Cc1ccccc1)NS(=O)(=O)c1cccc2cccnc12)N1CCc2ccccc21 (configuration not stated)	-3.7	0.9	13.2	-3.0	1
c1ccc(-c2cnc(-c3ccccc3)nc2)cc1	66.4*	0.9	7.5	17.6	0.3
O=C(C[n+]1ccc(Cc2ccccc2)cc1)Nc1ccccc1	-3.2	1	2.4	-2.8	1
O=c1c(=NNc2ccccc2Cl)c(=O)c2ccccc12	80.1*	0.9	5.8	7.0	0.2
N/C(=N\OC(=O)/C=C/c1ccccc1Cl)c1ccccn1	74.0*	0.9	14.3	9.0	0.3
Cc1ccc(/C=N/c2sc3c(c2C#N)CCCCC3)o1	91.5*	0.8	15.8	-2.9	0.1
COc1ccc(-c2csc(C3=C(O)CN(CCCN4CCCC4=O)C3=N)n2)cc1OC	55.9*	0.8	18.4	-2.7	0.4
Cc1csc(NC(=O)c2cccn2C)n1	30.4	0.9	8.4	7.1	0.7
O=C(N/N=C/c1cccc(F)c1)c1ccc(Cl)cc1	57.6*	1	-0.6	7.2	0.4
CCOC(=O)c1ccc(S(=O)(=O)N2CCC(C(=O)O)CC2)cc1	-2.1	0.9	14.2	1.4	1
O=C(Nc1cccc(N=Cc2cc(Cl)cc(Br)c2O)c1)c1ccco1	-5.0	0.6	40.1	9.0	1.1
O=C(Nc1cccnc1)c1cc(-c2cccs2)on1	39.4	1	4.3	4.9	0.6
COc1ccc(N=C2S/C(=C\c3ccc(OC(C)C(=O)O)c(OC)c3)C(=O)N2CCc2c[nH]c3ccccc23)cc1 (configuration not stated)	-6.6	0.4	58.3*	8.2	1.1
COc1ccc(C(=O)N2CCN(c3ncnc4c(-c5ccccc5)nsc34)CC2)cc1	-8.7	0.7	30.8	-66.2	1.1
O=C(Nc1ccc2c(c1)OCCO2)c1coc2ccccc2c1=O	97.1*	0.9	5.3	-14.4	0
Cc1cc(C)c2nc(NNC(=O)c3ccc(S(=O)(=O)N4CCc5ccccc5C4)cc3)sc2c1	-3.0	0.9	6.6	7.7	1
O=C(Nc1nnc(-c2cccs2)o1)c1ccco1	2.1	0.8	20.8	-2.0	1
c1cn2c(NC3CCCC3)c(-c3ccc(N4CCOCC4)cc3)nc2cn1	81.1*	0.9	13.4	1.7	0.2
CC1(C)Oc2ccc(NC(=O)C3COc4ccccc4O3)cc2O1 (configuration not stated)	40.7	0.9	8.1	15.4	0.6
Cc1ccc(C(=O)N2CCN(S(=O)(=O)c3ccc(C)c([N+](=O)[O-])c3)C2)cc1	-11.3	0.8	21.5	1.6	1.1
S=c1[nH]nc(C2CCCCC2)n1/N=C/c1ccc(Br)s1	-7.4	0.8	17.2	5.5	1.1
O=C(COc1cccnc1[N+](=O)[O-])N1CCN(C(=O)c2ccco2)CC1	-5.1	0.4	58.9*	12.4	1.1
N/C(=N\OCc1ccc([N+](=O)[O-])cc1)c1ccccn1	95.8*	1.1	-8.0	1.3	0
COc1ccc(OCC(=O)Nc2ccc(C)c(S(=O)(=O)N(C)C)c2)cc1	6.0	1	0.0	4.8	0.9
Cc1ccccc1C(=O)O/N=C(\N)c1cccc([N+](=O)[O-])c1	90.7*	1	3.5	12.9	0.1
SMILES	FLuc inhib CS	Diaph act CS	Diaph inh CS	G6PDH CS	FLuc act counter
CC(=O)Nc1cc(OC(C)=O)c2nonc2c1OC(C)=O	-5.1	0.2	76.1*	58.6*	1.1
Cc1ccc(NC(=O)Nc2nnc(-c3ccccc3)o2)cc1	4.3	1	-1.4	11.8	1
Oc1ccc(N=Nc2cccc(C(F)(F)F)c2)cc1C=Nc1ccc(N2CCOCC2)cc1	-2.9	0.9	14.6	10.7	1
O=c1ccnc(S/C=C/c2ccccc2)[nH]1	63.0*	1	-4.9	6.7	0.4
N/C(=N\OC(=O)c1ccc(Br)o1)c1ccccn1	78.5*	0.9	8.2	7.2	0.2
CC1CCc2c(sc(NC(=O)c3ccccc3C(=O)O)c2C#N)C1 (configuration not stated)	76.7*	1	0.7	7.2	0.2
O=C(CSc1ccc(-c2ccco2)nn1)c1cccc([N+](=O)[O-])c1	-7.5	0.4	62.8*	5.0	1.1
C[n+]1cccc(C(=O)NNC(=O)C23CC4CC(CC(C4)C2)C3)c1	-7.2	1	-0.6	1.8	1.1
O=C(NC(=S)Nc1ccc(Br)cn1)c1cncc(Br)c1	41.9	0.9	14.9	5.5	0.6

Screening data (PubChem BioAssay)
